Bioassay records: PubChem BioAssay, Johns Hopkins Ion Channel Center
TRPC4 potent – allosteric potentiators of mouse TRPC4 channel | Q9QUQ5 | HEK293 TRPC4beta/mu-opioid, DAMGO EC20, Fluo-4 Ca2+ flux; hits give high values | B-score at 10 µM | 0.42% of 310,000 active | AID 2227;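 active = B-score of calcium response area above 5 SD of library B-scores, with initial fluorescence ratio within 5 SD of library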
Target sequence (Q9QUQ5 whole entry, looked up): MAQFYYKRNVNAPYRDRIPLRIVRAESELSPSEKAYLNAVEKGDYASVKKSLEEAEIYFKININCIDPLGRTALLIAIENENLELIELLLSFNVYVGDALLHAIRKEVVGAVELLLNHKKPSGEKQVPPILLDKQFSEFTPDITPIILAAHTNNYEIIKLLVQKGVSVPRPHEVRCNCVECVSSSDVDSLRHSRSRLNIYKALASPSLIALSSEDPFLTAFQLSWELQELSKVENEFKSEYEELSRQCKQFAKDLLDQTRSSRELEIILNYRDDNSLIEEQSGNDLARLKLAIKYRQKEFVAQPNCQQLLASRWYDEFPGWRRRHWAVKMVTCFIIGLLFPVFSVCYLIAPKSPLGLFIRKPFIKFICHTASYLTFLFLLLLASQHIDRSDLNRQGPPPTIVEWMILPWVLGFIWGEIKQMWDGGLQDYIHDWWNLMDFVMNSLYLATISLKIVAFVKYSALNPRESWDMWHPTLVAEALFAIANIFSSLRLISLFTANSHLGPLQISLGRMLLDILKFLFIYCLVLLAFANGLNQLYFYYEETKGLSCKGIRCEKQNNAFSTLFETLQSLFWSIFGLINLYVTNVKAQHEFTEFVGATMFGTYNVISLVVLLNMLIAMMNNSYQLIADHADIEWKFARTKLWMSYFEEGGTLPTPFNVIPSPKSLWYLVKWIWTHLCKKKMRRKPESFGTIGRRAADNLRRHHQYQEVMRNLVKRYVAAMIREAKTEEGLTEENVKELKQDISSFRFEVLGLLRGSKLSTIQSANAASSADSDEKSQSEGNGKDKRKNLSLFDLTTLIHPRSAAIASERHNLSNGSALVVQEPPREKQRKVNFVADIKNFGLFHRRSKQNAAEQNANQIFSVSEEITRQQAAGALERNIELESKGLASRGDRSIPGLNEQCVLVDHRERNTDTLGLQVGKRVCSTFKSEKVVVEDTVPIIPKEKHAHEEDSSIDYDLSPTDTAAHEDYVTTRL
TRPC4 block – inhibitors of mouse TRPC4 channel; HEK293 TRPC4beta/mu-opioid, DAMGO-evoked Fluo4 calcium flux; hits give low values; B-score at 10 µM; 0.39% of 300,000 active; AID 2247;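 active = B-score over 3 SD under the library average, no early fluorescence shift, positive overall ratio signal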
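Signal: kinetic Fluo4 fluorescence imaging of calcium influx. Material: stable TRPC4beta/mu-opioid receptor HEK293 cells. Probe or stimulus: DAMGO in two steps, submaximal then maximal.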
TRPC4 agonist – activators of mouse TRPC4 channel; HEK293 TRPC4beta/mu-opioid, Fluo4 calcium fluorescence; hits give high values; Q9QUQ5; 0.49% of 310,000 active; B-score at 10 µM;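 active = B-score above 5 SD of library B-scores, and initial fluorescence ratio not above library mean plus 5 SD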;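 also: positive B-score marks a calcium rise read as TRPC4 activation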
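Test system: HEK293 cells stably co-expressing mouse TRPC4beta and mu-opioid receptor | Schedule: Fluo4 dye loading 45 min at room temperature, 110 s recording | Measured by: Kinetic Fluo4 calcium fluorescence, 5 s baseline at 1 Hz | Evaluation: B score of integrated ratio | Controls: Buffer (low) and maximal DAMGO (high)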
TRPC6 act – activators of mouse TRPC6 channel | HEK293-TRPC6 membrane potential dye fluorescence; hits give high values | B-score at 10 µM | 0.13% of 310,000 active;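 active = B-score of the integrated fluorescence ratio above library mean plus 3 SD, and starting fluorescence ratio within library mean plus 5 SD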;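 also: higher score means more depolarization so channel activation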
TRPC6 inh – mouse TRPC6 channel inhibition; HEK293-TRPC6, membrane potential dye, ACh-evoked depolarization; hits give low values; B-score at 10 µM; 1.1% of 310,000 active; AID 2553;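 active = B-score under library mean minus 3 SD, initial fluorescence not abnormally high, positive integrated signal ratio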;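 also: B-score derived from integrated fluorescence ratio over the kinetic read; more negative B-score means stronger inhibition of depolarization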
TRPC4 sel inh 2 – mouse TRPC4 off-target activity of TRPC6 inhibitors, second screen | shares compounds with TRPC6 inh | HEK293 TRPC4/MOR, membrane potential dye fluorescence; channel activated by saturating DAMGO dose | inhibition, % at 10 µM | 42% of 920 active;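 active = compounds whose fluorescence signal differed from control wells by over 3 SD, either direction, in both duplicate plates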
TRPC4 spec – mouse TRPC4 off-target activity of TRPC6 inhibitors. shares compounds with TRPC6 inh. HEK293 TRPC4/mu-opioid, membrane potential fluorescence. activity change, negative = inhibition, % at 10 µM. 61% of 920 active. AID 2777;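 active = rise or fall in signal beyond 3 SD of buffer-only wells in both replicate plates, either sign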;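 also: integrated kinetic ratio of fluorescence range over baseline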
HEK293 MPD ctr 2-1 – second check of TRPC6 inhibitor effects in parental HEK293 cells. parental HEK293 membrane potential dye fluorescence; maximal acetylcholine challenge after compound addition. AID 2779. 31% of 920 active. shares compounds with TRPC6 inh. signal change vs control, % at 10 µM;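 active = membrane potential signal moving either way by over 3 SD of the maximum-effect control, in both duplicate plates, meaning non-specific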
HEK293 MPD ctr-1 – counter-screen for TRPC6 inhibitors: effect in parental HEK293 cells; shares compounds with TRPC6 inh; parental HEK293 membrane potential dye fluorescence; membrane potential signal change, % at 10 µM; 60% of 920 active;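 active = membrane potential signal shifting up or down by more than 3 SD of buffer-only wells, on both duplicate plates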
HEK293 MPD ctr-2 – checks TRPC6 modulator effects in parental HEK293 cells; shares compounds with TRPC6 inh; membrane potential dye fluorescence; membrane potential signal change, % at 10 µM; 51% of 2,400 active; AID 488924;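 active = membrane potential signal moves up or down beyond 5 SD from buffer-only wells, on both duplicate plates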
HEK293 MPD ctr 2-2 – second check of TRPC6 modulator effects in parental HEK293 cells; shares compounds with TRPC6 inh; membrane potential dye fluorescence; after compound, maximal acetylcholine stimulation; inhibition, % at 10 µM; 14% of 2,400 active;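 active = membrane potential signal drops by more than 5 SD from the mean control signal, in both duplicate plates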
TRPC4 ctr mod – mouse TRPC4 off-target activity of TRPC6 modulators; 69% of 2,400 active; shares compounds with TRPC6 inh; percent change from control (negative = decrease, positive = increase), % at 10 µM; AID 488927; HEK293 TRPC4/mu-opioid, membrane potential fluorescence;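 active = membrane potential signal moved up or down beyond 5 SD of buffer control wells, in both duplicate plates, actives on both sides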
TRPC4/MOR inh 2 – mouse TRPC4 off-target activity of TRPC6 modulators, second screen; shares compounds with TRPC6 inh; HEK293 TRPC4/mu-opioid, membrane potential dye fluorescence; stimulated with maximal-effect DAMGO; inhibition, % at 10 µM; 55% of 2,400 active; AID 488928;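 active = drop in membrane potential signal beyond 5 SD of the control wells in both duplicate plates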;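 also: TRPC4 counter screen for TRPC6 hits run under conditions tuned for TRPC6 not TRPC4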
TRPC6 block conf – confirmation of mouse TRPC6 inhibitors | shares compounds with TRPC6 inh | HEK293-TRPC6, membrane potential dye, ACh-evoked depolarization | inhibition, % at 10 µM | 43% of 3,300 active;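 active = fluorescence ratio falls more than 5 SD below the full-stimulation control mean, in both duplicate runs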;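 also: integrated fluorescence ratio of peak minus minimum over baseline after agonist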
TRPC6 act confirm – mouse TRPC6 activator confirmation | shares compounds with TRPC6 inh | HEK293-TRPC6 membrane potential dye fluorescence, FDSS | activation, % at 10 µM | 11% of 2,800 active | AID 488961;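 active = ratio signal rise beyond 5 SD above unstimulated control wells' mean, seen in both duplicate runs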
Large screens that a line does not name were inactive (follow-up assays come after a bar, where shown); ! = repeats disagree. Sampled rows, rich in hits. Any-hit rate of the full collection: about 2.3%.

Cc1ccc(CNc2ncc(-c3ccc4c(c3)OCO4)n2C)cc1	none
Nc1[nH]n2c(=O)cc(-c3ccccc3)nc2c1N=Nc1ccccc1	TRPC6 inh -8 | TRPC4 sel inh 2 50% | TRPC4 spec -20% | HEK293 MPD ctr 2-1 inactive | HEK293 MPD ctr-1 -316% | TRPC6 block conf 77% | TRPC6 act confirm inactive
O=C(/C(N=Nc1cccc([N+](=O)[O-])c1)=C(/O)c1ccc(Br)cc1)C(F)(F)F	TRPC6 inh -8.2 | TRPC4 sel inh 2 75% | TRPC4 spec 8.5% | HEK293 MPD ctr 2-1 inactive | HEK293 MPD ctr-1 5.2% | TRPC6 block conf 81% | TRPC6 act confirm inactive
CN(C)CCN(C(=O)c1ccc(Br)s1)c1nc2cc3c(cc2s1)OCCO3	none
CCC(C)n1c(/C=C/c2ccccc2)nc2ccccc21 (stereo not drawn)	TRPC6 inh -5.1 | HEK293 MPD ctr-2 106% | HEK293 MPD ctr 2-2 inactive | TRPC4 ctr mod 16% | TRPC4/MOR inh 2 inactive | TRPC6 block conf inactive | TRPC6 act confirm inactive
C[N+]1(C)[C@@H]2CC(OC(=O)[C@H](CO)c3ccccc3)C[C@H]1[C@@H]1O[C@@H]12 (stereo partly drawn)	TRPC6 inh -8.2 | TRPC4 sel inh 2 inactive | TRPC4 spec inactive | HEK293 MPD ctr 2-1 -9.0% | HEK293 MPD ctr-1 inactive | TRPC6 block conf 93% | TRPC6 act confirm inactive
CC(C)(C)NC(=O)N1CCCC(C(=O)c2cccc(Cl)c2)C1 (stereo not drawn)	none
O=C(COC(=O)c1ccccc1C(=O)c1ccccc1)NCCc1ccccc1	none
CC1CCN(CCc2nc3cc(NC(=O)COc4ccc([N+](=O)[O-])cc4)ccc3n2C)CC1	none
O=C(O)c1cc(S(=O)(=O)N(Cc2ccccc2)c2ccc(Cl)cc2)ccc1Cl	none
Cc1nnc(NC(=O)CSc2nnc(CCc3nc4ccccc4[nH]3)n2C)s1	TRPC6 act 14 | HEK293 MPD ctr-2 261% | HEK293 MPD ctr 2-2 inactive | TRPC4 ctr mod 40% | TRPC4/MOR inh 2 inactive | TRPC6 block conf inactive | TRPC6 act confirm 108%
CN1CCC(=O)N([C@H](CO)c2ccccc2)CC1	none
Cc1[nH]c2ccccc2c1N=Nc1ccccc1F	TRPC4 block -6
COc1ccc2nc(C)cc(Nc3ccc(N4CCOCC4)cc3)c2c1	none
O=C(COc1ccccc1C(=O)O)Nc1nc2ccc([N+](=O)[O-])cc2s1	none
C=CCNC(=O)/C(C#N)=C/c1ccc2c(c1)OCCO2	none
O=C(c1cccc(S(=O)(=O)N2CCCC2)c1)N1CCN(c2ccccc2)CC1	none (no result: TRPC4 block)
Cn1c(-c2ccc3c(c2)OCO3)cnc1NCc1ccc(Cl)cc1	TRPC6 inh -6.2 | HEK293 MPD ctr-2 inactive | HEK293 MPD ctr 2-2 inactive | TRPC4 ctr mod inactive | TRPC4/MOR inh 2 76% | TRPC6 block conf 48% | TRPC6 act confirm inactive
O=C(NNc1ccccc1)Nc1ccccc1F	none
O=C(NCc1ccccn1)C(=O)NCC1OCCCN1S(=O)(=O)c1cc(F)ccc1F (stereo not drawn)	none
COc1ccccc1C(CNC(=O)CSc1ccc2ccccc2c1)N(C)C (stereo not drawn)	none
O=C(c1cn(-c2ccccc2)nc1-c1cccnc1)N1CCCC(C(F)(F)F)C1 (stereo not drawn)	none
O=C(CSc1nc(=O)n(CCCN2CCOCC2)c2c1CCCC2)Nc1ccc(F)cc1	none
CCOc1ccc(NC(=S)N(CCCN2CCCC2)Cc2cccn2Cc2ccc(Cl)cc2)cc1	TRPC6 inh -5.2 | HEK293 MPD ctr-2 inactive | HEK293 MPD ctr 2-2 inactive | TRPC4 ctr mod inactive | TRPC4/MOR inh 2 53% | TRPC6 block conf inactive | TRPC6 act confirm inactive
CC(=O)OCC[C@H](NS(=O)(=O)OCC(Cl)(Cl)Cl)c1ccccc1	none
CCOC(=O)c1c(C)n(-c2ccccc2)c2ccc(O)cc12	none
CCOC(=O)c1cc2c(=O)n3ccccc3nc2n(Cc2ccccc2)c1=N	TRPC6 inh -7.9 | HEK293 MPD ctr-2 -146% | HEK293 MPD ctr 2-2 inactive | TRPC4 ctr mod -32% | TRPC4/MOR inh 2 42% | TRPC6 block conf inactive | TRPC6 act confirm inactive
O=C(c1ccc(OC2CCN(Cc3ccc(C(F)(F)F)cc3)CC2)cc1)N1CCCCC1	TRPC6 inh -6.3 | HEK293 MPD ctr-2 126% | HEK293 MPD ctr 2-2 inactive | TRPC4 ctr mod inactive | TRPC4/MOR inh 2 44% | TRPC6 block conf 66%
Cc1cccn2c(=O)c3cc(C#N)c(=N)n(CCN4CCOCC4)c3nc12	TRPC6 inh -5.6 | HEK293 MPD ctr-2 -150% | HEK293 MPD ctr 2-2 inactive | TRPC4 ctr mod -24% | TRPC4/MOR inh 2 inactive | TRPC6 block conf 48% | TRPC6 act confirm inactive
CC(=O)c1cccc(NC(=O)NC2CC3CCCC(C2)N3CC(C)C)c1 (stereo not drawn)	TRPC6 act 17, TRPC6 inh -8.8 | HEK293 MPD ctr-2 inactive | HEK293 MPD ctr 2-2 inactive | TRPC4 ctr mod inactive | TRPC4/MOR inh 2 inactive | TRPC6 block conf 46% | TRPC6 act confirm 110%
NS(=O)(=O)c1cc(C(=O)NC2CCSc3ccccc32)ccc1Cl (stereo not drawn)	TRPC6 act 13 | HEK293 MPD ctr-2 122% | HEK293 MPD ctr 2-2 inactive | TRPC4 ctr mod 32% | TRPC4/MOR inh 2 inactive | TRPC6 block conf inactive | TRPC6 act confirm 70%
